hERG rescue: hERG rescue from dofetilide block, primary screen, cell-based, CHO-hERG, FluxOR thallium flux, dofetilide IC70 | 0.51% of 310,000 active | activation (rescue from dofetilide block), less the hit threshold, % at 10 µM | AID 1511, 2009 | dofetilide IC70 present | Voltage-gated inwardly rectifying potassium channel KCNH2 (Homo sapiens), Q12809;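 active = activation above the mean of controls blocked by dofetilide plus 5 SD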;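 note: thallium influx through hERG after potassium depolarization seen as dye fluorescence rise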
KCNQ1 block: inhibitors of human KCNQ1 channel, primary screen, cell-based, thallium flux, high-throughput | B-score at 10 µM | 1.3% of 310,000 active | Potassium voltage-gated channel subfamily KQT member 1 (Homo sapiens), P51787 | CHO-K1 KCNQ1, FluxOR thallium flux fluorescence; active compounds read high | AID 2642, 2010;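 active = compounds whose thallium flux B-score, printed positive for inhibition, exceeds three library SD while starting fluorescence stays within three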;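 note: channel opened by potassium depolarization with thallium stimulus after 20 min compound exposure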
KCNK3 block: human KCNK3 channel inhibitors, primary screen, CHO cells, FluxOR thallium flux, B-score | Potassium channel subfamily K member 3 (Homo sapiens), O14649 | FluxOR fluorescence; active compounds read low | B-score at 10 µM | 0.84% of 340,000 active | AID 602410, 2012;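 active = B-score under library mean minus 4 SD, starting fluorescence ratio at most library mean plus 5 SD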;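 note: more negative B-score means stronger inhibition of thallium flux through KCNK3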
Target sequence (O14649 whole entry, looked up): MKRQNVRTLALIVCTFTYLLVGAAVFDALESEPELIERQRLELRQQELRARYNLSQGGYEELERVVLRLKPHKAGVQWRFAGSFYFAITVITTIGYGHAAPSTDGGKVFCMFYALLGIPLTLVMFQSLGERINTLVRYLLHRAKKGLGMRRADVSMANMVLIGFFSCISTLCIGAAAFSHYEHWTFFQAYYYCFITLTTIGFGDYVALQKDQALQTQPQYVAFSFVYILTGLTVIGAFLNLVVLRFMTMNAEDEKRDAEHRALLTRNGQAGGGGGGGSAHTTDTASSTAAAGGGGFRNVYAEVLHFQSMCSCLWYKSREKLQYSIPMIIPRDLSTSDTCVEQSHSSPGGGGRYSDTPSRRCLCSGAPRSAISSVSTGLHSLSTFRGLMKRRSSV
KCNQ1 pot: potentiators or activators of KCNQ1 channel, primary screen, cell-based, thallium flux, high-throughput. 0.35% of 310,000 active. CHO-K1 KCNQ1, thallium flux FluxOR fluorescence; active compounds read high. B-score at 10 µM. Potassium voltage-gated channel subfamily KQT member 1 (Homo sapiens), P51787;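 active = fluorescence ratio B-score, a plate-corrected score, at least three library SD, with initial intensity B-score within 5 SD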
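Test system: CHO-K1 cells stably expressing KCNQ1 / Medium: assay buffer / Also added: depolarizing K+/Tl+ stimulus, K2SO4 and Tl2SO4 each 12.5 mM in 5x stock / Incubation: 90 min dye loading and 20 min compound exposure, both at room temperature / Signal: thallium influx via FluxOR fluorescence, kinetic imaging / Evaluation: B score of baseline-normalized fluorescence ratio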
KCNK9 inh: KCNK9 potassium channel inhibitors, primary screen, HEK293 cells, thallium flux; B-score at 10 µM; Potassium channel subfamily K member 9 (Homo sapiens), Q9NPC2; FluxOR thallium flux fluorescence; active compounds read low; 1.2% of 310,000 active;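 active = ratio B-score over 3 SD below the library mean, with starting fluorescence within 5 SD of its mean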;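 note: negative B-score means less thallium flux so channel inhibition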
KCNK9 block conf: KCNK9 potassium channel inhibitors, confirmation, HEK293 cells, thallium flux, duplicate | shares compounds with KCNK9 inh | FluxOR thallium flux fluorescence | inhibition, % at 10 µM | 43% of 4,900 active;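 active = thallium signal inhibited by more than 5 SD of the compound-free buffer control wells, on both duplicate plates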;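 note: 0% = assay buffer control wells without compound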
Kir2-1 spec: mouse Kir2.1 channel inhibition, confirmation, selectivity assay for KCNK9 modulator project, cell-based, HEK293, thallium flux; shares compounds with KCNK9 inh; Kir2.1 cells, FluxOR thallium flux fluorescence; inhibition, % at 10 µM; 4% of 4,900 active;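 active = thallium signal drop more than 5 SD beyond the mean of the no-compound control wells, seen in both duplicate plates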;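 note: signal is fluorescence rise after thallium addition divided by baseline fluorescence; plate controls were assay buffer only for no effect and full block by chlorpromazine control for full effect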
KCNK9 uninduced: thallium flux in non-induced HEK293 cells, confirmation, counter-screen for KCNK9 inhibitor project, cell-based, second counter screen, non-induced KCNK9-HEK293; shares compounds with KCNK9 inh; FluxOR thallium flux; 40% of 4,900 active; inhibition, % at 10 µM; AID 492997, 2010;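 active = thallium signal drop beyond 5 SD of the untreated control mean, on both duplicate plates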;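 note: plate controls were buffer only IC0 wells for no effect and SID17386958 at its maximal inhibitory level for full effect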
Active calls of the source: *; i = inactive; / = no result given. Shown are actives, neighbours in structure and some others; about 3.1% of the full set was active somewhere.

SMILES | hERG rescue | KCNQ1 block | KCNK3 block | KCNQ1 pot | KCNK9 inh | KCNK9 block conf | Kir2-1 spec | KCNK9 uninduced
Nc1c(Cl)ncnc1NCc1ccccc1 | -3.7 | i | i | i | i | / | / | /
O=C(OCC(=O)N1CCc2ccccc21)c1cccc(S(=O)(=O)N2CCCc3ccccc32)c1 | -4.3 | i | i | i | i | i | i | i
CCCCN(CC)C(=O)CSc1nc2n[nH]c(C)c2c(=N)n1-c1cccc(C)c1 | -3.4 | i | i | i | -9.25* | 33.5%* | i | i
COc1ccccc1OCCOCCOc1ccc(C)cc1Br | -4.9 | i | i | i | i | i | i | i
O=C(NC(=S)N1CCCCCC1)c1ccccc1Cl | 3.2 | i | i | i | i | / | / | /
CCN(CC)CCOc1ccc(/C(=C(/Cl)c2ccccc2)c2ccccc2)cc1 | -32.5 | 8* | i | i | i | i | i | i
Cc1ccc(C)c(OCCC(=O)OCC(=O)Nc2ccc(C)c(S(=O)(=O)N3CCCCC3)c2)c1 | -9.4 | i | i | i | -11.2* | i | i | 29.0%*
Cc1cc(C)c2nc(NNC(=O)c3ccc(S(=O)(=O)N4CC(C)CC(C)C4)cc3)sc2c1 (configuration not stated) | -11.5 | i | i | i | i | i | i | i
CC(C)C[C@@H](CN1CCC[C@@H]1CN1C(=O)C(=O)NC[C@@H]1Cc1ccccc1)N1C[C@H](Cc2ccccc2)N(CC2CCCCCC2)C(=O)C1=O | / | / | i | / | / | / | / | /
O=S(=O)(c1ccccc1Oc1ccc(Cl)cc1Cl)N1CCCCC1 | -8.0 | i | i | i | -9.92* | 45.0%* | i | i
Brc1ccc2c(c1)CN1CCCC1=N2 | -9.9 | i | i | i | i | / | / | /
CCC1Nc2ncnc(N3CCCCC3)c2N(Cc2ccc(Br)cc2)C1=O (configuration not stated) | -15.7 | i | i | i | -10.5* | 57.5%* | i | 30.5%*
CC(/C=C1\SC(=S)N(C(C(=O)O)c2ccccc2)C1=O)=C\c1ccccc1 (configuration not stated) | -18.9 | i | i | i | i | i | i | i
O=[N+]([O-])c1ccc(C2CCCC/C2=N/OCc2ccc(F)cc2)c([N+](=O)[O-])c1 (configuration not stated) | -13.6 | i | i | i | -8.23* | 75.5%* | i | 32.5%*
CSc1nc(Oc2ccccc2)c2sccc2n1 | -8.0 | i | i | i | i | / | / | /
CCOC(=O)c1c(C)oc2ccc(OCC(N)=O)cc12 | -1.8 | i | i | i | i | / | / | /
CC1(C)Oc2ccc3ccc(=O)oc3c2/C(=C/O)C1=O | -5.9 | i | i | i | i | / | / | /
N#Cc1ccc(S(=O)(=O)NC2CCCCNC2=O)cc1 (configuration not stated) | -0.1 | i | i | i | i | / | / | /
O=C(c1ccc(S(=O)(=O)Nc2ccccc2F)cc1)N1CCN(c2ccccn2)CC1 | / | / | i | / | / | / | / | /
COc1ccc(Br)cc1CN(C)CC(=O)Nc1ccccc1Cl | -14.4 | i | i | i | -8.71* | 33.5%* | 36.5%* | 36.5%*
Clc1ccc(OCCn2ccnc2)c(Cl)c1 | -6.7 | i | i | i | i | / | / | /
Cc1ccc(NCC2(N=Cc3ccccc3)OC(CO)C(O)C2O)cc1 (configuration not stated) | / | / | i | / | / | / | / | /
Cc1[nH]nc(-c2ccc(OCc3cnn(-c4ccccc4)c3)c(C)c2O)c1Oc1ccccc1 | -6.6 | i | i | i | i | / | / | /
